RGS4 block = human RGS4 inhibition | 310,000 compounds, 0.45% hits | P49798 | HEK293 M3R/RGS4 inducible, Fluo-4 calcium flux; hits give high values; triggered by carbachol at its EC20 | B-score at 10 µM;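 active = B-score, a plate-corrected calcium signal, over three deviations above library mean, with baseline fluorescence within five deviations of library mean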;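 also: RGS4 expression induced by doxycycline in cells with stable M3 receptor; B-score is computed from the integrated fluorescence ratio over baseline after carbachol; higher B-score means a larger calcium signal and so more RGS4 inhibition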
Target sequence (P49798 whole entry, looked up): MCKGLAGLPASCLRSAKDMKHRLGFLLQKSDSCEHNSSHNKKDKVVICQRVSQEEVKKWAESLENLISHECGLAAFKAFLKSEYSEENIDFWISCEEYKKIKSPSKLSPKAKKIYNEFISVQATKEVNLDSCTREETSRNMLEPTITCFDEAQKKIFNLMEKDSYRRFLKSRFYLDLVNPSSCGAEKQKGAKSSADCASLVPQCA
MrgX1 agonist = human MrgX1 receptor agonism, primary screen | B-score at 10 µM | AID 588627 | MrgX1-HEK293 cells, Fluo-4 calcium fluorescence, agonist mode; hits give high values | Q96LB2 | 310,000 compounds, 0.44% hits;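 active = calcium response B-score plate-corrected fluorescence ratio at least 3 library SD, with starting fluorescence B-score inside 5 SD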
Target sequence (Q96LB2 whole entry, looked up): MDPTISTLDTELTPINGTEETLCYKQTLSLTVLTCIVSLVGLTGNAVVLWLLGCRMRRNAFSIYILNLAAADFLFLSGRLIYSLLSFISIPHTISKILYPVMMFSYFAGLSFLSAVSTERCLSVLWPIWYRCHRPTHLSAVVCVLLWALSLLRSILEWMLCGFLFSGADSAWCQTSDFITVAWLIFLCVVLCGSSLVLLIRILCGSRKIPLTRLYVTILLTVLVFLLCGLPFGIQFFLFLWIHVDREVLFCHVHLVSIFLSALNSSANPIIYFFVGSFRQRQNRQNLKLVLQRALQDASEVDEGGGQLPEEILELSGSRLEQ
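Assay system: MrgX1-expressing HEK293 cells / Amount: fifteen thousand cells per well / Doses: test compound in the initial addition of three / Timing: cells plated overnight, dye loaded 0.5 h 37 °C, 0.5 h room temperature / Technique: kinetic calcium dye fluorescence, Fluo-4 NW / Control set: positive and negative controls per plate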
RGS4 pot = potentiators or activators of RGS4. B-score at 10 µM. 310,000 compounds, 0.92% hits. AID 463111. HEK293 M3R/inducible RGS4, carbachol calcium flux Fluo4; hits give low values;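 active = B-score of the integrated calcium signal more than 4 SD below the library mean, with starting fluorescence not abnormally high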;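 also: negative B-score means reduced calcium response which marks RGS4 activation or potentiation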
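System – HEK293 FlpIn-TREx cells, stable M3R, doxycycline-inducible RGS4 · Reagent – ECmax carbachol challenge · Times – compound preincubation 20 min at room temperature before agonist · Technique – Fluo4 fluorescence kinetic imaging of calcium · Measure – B score of integrated Fluo4 ratio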
MrgX1 allo act = human MrgX1 positive allosteric modulation, primary screen; 310,000 compounds, 0.63% hits; MrgX1-HEK293, Fluo-4 calcium flux, FDSS; hits give high values; B-score at 10 µM; AID 588675;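 active = plate-corrected calcium response at least 3 library SD above typical, normal starting fluorescence, not activating the receptor alone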;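 also: compound read alongside a low EC10 to EC30 dose of BAM8-22 agonist; peak minus trough fluorescence over baseline measured at the second addition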
MrgX1 antagonist = human MrgX1 receptor antagonism, primary screen | AID 588676 | MRGX1-HEK293 calcium flux, Fluo-4, BAM8-22 antagonism; hits give low values | B-score at 10 µM | 310,000 compounds, 1.3% hits;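 active = calcium-response B-score plate-corrected more than 3 library SD below zero, starting fluorescence within 5 deviations, no agonist response on first addition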;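 also: peak minus trough fluorescence over baseline after final BAM8-22 challenge near maximal dose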
MrgX1 allo conf = human MrgX1 positive allosteric modulation, re-confirmation; shares compounds with MrgX1 allo act; MrgX1-HEK293, Fluo-4 calcium fluorescence, FDSS; activation (ratio percentage), % at 10 µM; 1,200 compounds, 13% hits; AID 602413;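 active = ratio at least 3 SD above the weak peptide control, stable starting fluorescence, no direct agonism earlier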;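 also: compound followed by low BAM8-22 agonist challenge near EC20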
MrgX1 ant reconf = reconfirmed antagonist of human MrgX1 receptor signaling; shares compounds with MrgX1 antagonist; MrgX1-HEK293, BAM8-22 calcium flux, Fluo-4; hits give low values; remaining BAM8-22 calcium response % of control (hits give low values), % at 10 µM; 2,300 compounds, 19% hits; AID 602420;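 active = remaining agonist calcium response no higher than 100% minus 3 SD of agonist-only control wells, with starting fluorescence near control levels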;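 also: agonist BAM8-22 given at a near maximal EC90 to ECmax level; peak minus minimum fluorescence divided by baseline after agonist addition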
HEK293 Ca flux = counter-screen for MrgX1 antagonists: effect in parental HEK293 cells; shares compounds with MrgX1 antagonist; fluorescence ratio F(max-min)/F0 at 10 µM; 4,000 compounds, 2% hits; Fluo-4 calcium fluorescence, FDSS;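 active = duplicate-averaged calcium fluorescence ratio at least three times the standard deviation of buffer wells, a nonspecific response in parental cells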
HEK293 Ca counter = activity in parental HEK293 cells without MrgX1. shares compounds with MrgX1 antagonist. parental HEK293 calcium flux, Fluo-4 fluorescence ratio; hits give high values. fluorescence ratio F(max-min)/F0 at 10 µM. 4,000 compounds, 0.4% hits. AID 624114;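 active = calcium fluorescence ratio, averaged over duplicates, at least 3 SD of the buffer-well ratio, meaning a nonspecific response in receptor-free cells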;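 also: untransfected parental HEK293 lacking MrgX1 used as counterscreen for MrgX1 allosteric activators; fluorescence change taken during the second addition on a kinetic imager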
HEK293 Ca cntr2 = counter-screen for MrgX1 activators: effect in parental HEK293 cells; shares compounds with MrgX1 antagonist; fluorescence ratio F(max-min)/F0 at 10 µM; 4,000 compounds, 8.7% hits; Fluo-4 calcium fluorescence (FDSS); hits give high values;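 active = calcium fluorescence ratio at least three times the spread of buffer wells, meaning a non-specific response in parental cells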
* hit, by the source's call; i = inactive; nt = no result shown. This is a sample that favours compounds with a hit; in the whole collection about 3.5% have one here.

SMILES | RGS4 block | MrgX1 agonist | RGS4 pot | MrgX1 allo act | MrgX1 antagonist | MrgX1 allo conf | HEK293 Ca flux | HEK293 Ca counter | HEK293 Ca cntr2 | others
O=c1c(-c2ccccc2)[n+]([O-])c2ccccc2n1O | i | i | i | 21.2* | i | 12.3%* | i | i | i
CCOC(=O)N1CCN(C(=S)Nc2cc(S(=O)(=O)N3CCOCC3)ccc2Cl)CC1 | i | i | i | 9.23* | i | i | i | i | i
CCc1cc2ccc(OC)cc2nc1SCC(=O)N1CCN(C(=O)c2ccco2)CC1 | i | i | i | 6.58* | i | i | i | i | i
CS(=O)(=O)c1ccc2nc(NC(=O)c3cccs3)sc2c1 | nt | i | nt | 23.8* | i | 17.0%* | i | i | i
CC(C)(C)c1ccc(C2=CC(c3ccccc3)n3ncnc3N2)cc1 (stereo not drawn) | i | i | i | 9.33* | i | i | i | i | 57*
O=C(CN1C(=O)NC2(CCCCC2)C1=O)Oc1ccc2c(C(F)(F)F)cc(=O)oc2c1 | i | i | i | i | i | nt | nt | nt | nt
O=C(Nc1cc(F)c(Br)cc1F)c1ccc(Cl)cc1 | i | i | i | 21.4* | i | 10.1%* | i | i | i
O=c1[nH]c(Nc2ccccc2Cl)cc2ccccc12 | i | i | i | 8.05* | i | i | i | i | i
Cc1ccc(C)c(N2CCN(C(=O)c3csc(C)c3C)CC2)c1 | i | i | i | 6.88* | i | i | i | i | i
COc1cccc(CNc2cnc3ccccc3c2)c1O | i | i | i | 7.06* | i | i | i | i | i
COc1ccc(C(=O)CCN2CCN(c3ccccc3F)CC2)cc1 | i | i | i | 20.3* | i | i | i | i | i
COc1cccc(-n2c(SCC(N)=O)nnc2-c2c[nH]c3ccccc23)c1 | i | i | i | 6.87* | i | i | i | i | i
COC(=O)c1ccccc1NC(=O)CC(=O)Nc1ccccc1C(=O)OC | i | i | i | i | i | nt | nt | nt | nt
O=S(=O)(c1ccccc1)N(CC(O)COc1ccccc1)c1ccccc1 (stereo not drawn) | i | i | i | 7.75* | i | i | i | i | i
CCC(C)NCCOc1ccccc1C (stereo not drawn) | i | i | i | 12.7* | i | i | i | i | i
Cc1nn(Cc2ccccc2)c2sc(C(=O)N3CCN(Cc4ccc5c(c4)OCO5)CC3)cc12 | i | i | i | i | i | nt | nt | nt | nt
Cc1ccc(NC(=O)c2oc3ccc(S(=O)(=O)N4CCOCC4)cc3c2C)c(C)c1 | i | i | i | i | i | nt | nt | nt | nt
CCN(CC(=O)Nc1ccc(NC(C)=O)cc1)C(=O)c1cccc(-n2cccc2)c1 | i | i | i | i | i | nt | nt | nt | nt
O=C(COC(=O)CCCNC(=O)c1ccc(Cl)cc1)Nc1cc(Cl)c(Cl)cc1Cl | i | i | i | i | i | nt | nt | nt | nt
CCCCCn1nc(C)c(/C=N/NC(=O)c2ccoc2C)c1C | i | i | i | i | i | nt | nt | nt | nt
CCOc1ccc(N(CC(=O)Nc2ccccc2C(=O)N2CCCC2)S(C)(=O)=O)cc1 | i | i | i | i | i | nt | nt | nt | nt
CCS(=O)(=O)C1=NN2C(=N)/C(=C\c3ccc(OC(=O)c4ccco4)c(OC)c3)C(=O)N=C2S1 | i | i | i | i | i | nt | nt | nt | nt
CCOC(=O)[C@@H]1[C@H]2COc3ccc(Br)cc3[C@@H]2N2C(=O)N(c3ccc(F)cc3)C(=O)[C@]12C | i | i | i | i | i | nt | nt | nt | nt
Cc1cnc(Sc2ncccc2[N+](=O)[O-])nc1 | i | i | i | i | i | nt | nt | nt | nt
CC(=O)Oc1ccc(C(=O)Nc2ccccc2C(=O)Nc2cccc(C(=O)O)c2)cc1 | i | i | i | 10.2* | i | i | i | i | i
SMILES | RGS4 block | MrgX1 agonist | RGS4 pot | MrgX1 allo act | MrgX1 antagonist | MrgX1 allo conf | HEK293 Ca flux | HEK293 Ca counter | HEK293 Ca cntr2 | others
COc1ccc(CC(=O)Nc2ccc(-c3nnc(-c4ccccc4)o3)cc2)cc1OC | i | i | i | i | i | nt | nt | nt | nt
COc1cc2c(cc1NC(=O)CSc1ccc(C)cc1)oc1ccccc12 | i | i | i | i | i | nt | nt | nt | nt
Nc1nc(C(c2ccccc2)c2ccccc2)cs1 | i | i | i | 8.71* | i | i | i | i | i
N/C(=N\OC(=O)c1ccc(=O)n(Cc2ccc(Cl)cc2)c1)c1ccccn1 | i | i | i | i | i | nt | nt | nt | nt
COC(=O)c1cc(CN2CCN(c3ccccc3C)CC2)ccc1O | i | i | i | i | i | nt | nt | nt | nt
Cc1ccc(OCc2n[nH]c(=S)n2-c2ccc(Br)cc2)cc1 | i | i | i | 7.6* | i | i | i | i | i
O=C(Nc1ccccc1)Nc1ccc(Cl)c(S(=O)(=O)N2CCOCC2)c1 | i | i | i | 7.75* | -8.11* | i | i | i | i | MrgX1 ant reconf=i
NCc1ccccc1 | nt | i | nt | 13.3* | i | i | i | i | i
O=C(Nc1ccc(Cl)c(Cl)c1)c1ccccc1 | nt | i | nt | 7.99* | i | i | i | i | i
CCCNC(=O)/C(=C/c1cn(S(=O)(=O)N(C)C)c2ccccc12)NC(=O)c1ccc(OC)cc1 | i | i | i | 35.8* | i | 15.1%* | i | i | i
CSC1=N/C(=C\c2ccccc2Cl)C(=O)N1N(C)C | i | i | i | i | i | nt | nt | nt | nt
CN(C)/C=C(\C#N)c1nc2ccccc2[nH]1 | i | i | i | i | i | nt | nt | nt | nt
COCc1ccc(CN2CCC(N3CCC(C(=O)N4CCCC4)CC3)CC2)o1 | i | i | i | 8.93* | i | i | i | i | i
Cc1ccc(NC(=O)NCC2CC2(Cl)Cl)cc1 (stereo not drawn) | i | i | i | i | i | nt | nt | nt | nt

Source: PubChem BioAssay (Johns Hopkins Ion Channel Center)
